We go through two molecules from ChEMBL document CHEMBL3751842, “Novel triazolothiadiazines act as potent anticancer agents in liver cancer cells through Akt and ASK-1 proteins” (Bioorg Med Chem, 2016).

SMILES strings stand for the structures. Calls of active or inactive are those of the source. The calls are words filed in the database; no cut-off is given here.

For assay [1], the target named is T1, Catenin beta-1 (Homo sapiens) (UniProt P35222).
T1 sequence (whole entry): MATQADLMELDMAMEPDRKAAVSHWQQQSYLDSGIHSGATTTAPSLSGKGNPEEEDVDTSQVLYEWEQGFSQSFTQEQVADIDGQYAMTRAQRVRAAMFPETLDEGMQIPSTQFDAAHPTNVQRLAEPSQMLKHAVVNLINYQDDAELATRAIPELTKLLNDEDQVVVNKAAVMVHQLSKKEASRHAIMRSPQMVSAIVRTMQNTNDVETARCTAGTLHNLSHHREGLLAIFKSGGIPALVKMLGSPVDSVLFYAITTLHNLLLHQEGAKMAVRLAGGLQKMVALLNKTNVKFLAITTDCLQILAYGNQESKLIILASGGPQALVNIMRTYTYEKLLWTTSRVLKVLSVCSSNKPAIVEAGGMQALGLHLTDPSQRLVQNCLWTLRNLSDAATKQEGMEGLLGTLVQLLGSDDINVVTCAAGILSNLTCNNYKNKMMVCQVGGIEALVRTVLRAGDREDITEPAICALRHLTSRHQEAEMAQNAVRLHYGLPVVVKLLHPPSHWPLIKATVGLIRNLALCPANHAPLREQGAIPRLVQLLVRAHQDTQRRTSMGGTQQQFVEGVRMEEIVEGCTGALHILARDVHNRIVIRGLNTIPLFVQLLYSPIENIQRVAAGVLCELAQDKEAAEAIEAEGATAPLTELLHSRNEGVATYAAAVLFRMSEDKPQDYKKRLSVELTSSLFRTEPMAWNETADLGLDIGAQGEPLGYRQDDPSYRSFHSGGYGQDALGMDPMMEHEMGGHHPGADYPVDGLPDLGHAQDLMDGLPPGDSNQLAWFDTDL
In words: Induction of beta-catenin phosphorylation in human Mahlavu cells after 24 to 48 hrs by Western blot analysis. It counts as cell-based. In short, it runs like this: (§1)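 Cells were exposed to compound or DMSO control for 24 or 48 h. Lysates were loaded at […] protein per lane and immunoblotted with antibodies diluted 1:100 to 1:500 in 5% BSA-TBS-T. Targets were p-Akt (Ser473), Akt, p-GSK3-α/β (Ser21/9), GSK3-α/β, SAPK/JNK, p-SAPK/JNK (Thr183/Tyr185), PARP, p-β-catenin, β-catenin, cyclin D1, p-ASK1 (S83) and p-ASK1 (S966). Actin served as the loading control.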

A further assay has as its system Mahlavu. In words: Induction of oxidative stress in human Mahlavu cells assessed as ROS accumulation at 10 uM after 48 hrs by DCFH-DA staining based fluorescence microscopy. It counts as functional, cell-based. In short, it runs like this:
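Cells in 6-well dishes were treated with 10 µM compound or DMSO for 48 h. They were washed in PBS and stained for 15 min at 37°C in the dark with DCFH-DA solution (1 mM DCFH-DA, 10 mM glucose, 10 mM HEPES in PBS). After three PBS washes, cells were viewed by fluorescence microscopy. Selenium-deficient serum-free medium culture served as the positive control.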

Assay [2] has as its system Huh-7. In words: Induction of apoptosis in human HuH7 cells assessed as PARP cleavage after 24 to 48 hrs by Western blot analysis. It counts as functional, cell-based. In short, it runs like this: as §1
Assay [3] concerns Huh-7. In words: Cytotoxicity against human HuH7 cells assessed as cell impedance at IC25 to IC100 measured every 30 mins for 72 hrs by RT-CES assay. The following applies: TDE = time-dependent effect. It counts as functional, cell-based. In short, it runs like this: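 Huh7 cells were seeded at 1000–5000 cells/well on electrode plates. […] Impedance was read as cell index every 10 min for the first 24 h, then every 30 min, over 72 h. Data were normalized to DMSO; inhibition (%) = [1 − (CI treated/CI DMSO)] × 100. Each experiment was run at least three times.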

Assay [4] can be described thus: Cytotoxicity against human HuH7 cells assessed as growth inhibition after 72 hrs by sulforhodamine B assay. It counts as functional, cell-based, Huh-7. The following applies: Homo sapiens, Huh-7, 72 h; read-out: IC50. The gist of the method: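 Cells were grown at 37°C, 5% CO2 in DMEM with 10% FBS. They were seeded at 1000–3000 cells/well, grown 24 h, then exposed to compound at 2.5–40 µM for 72 h. Cells were fixed in 10% TCA for 1 h at 4°C, stained with 0.4% SRB in 1% acetic acid for 10 min, and the dye solubilized in 10 mM Tris. Absorbance was read at 515 nm; runs were in triplicate; IC50 was calculated, with fits of R2 0.8–1 accepted.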

As for `COc1ccc(C2=Nn3c(nnc3C(C)c3ccc(CC(C)C)cc3)SC2)cc1` (stereo not given), the result (in assay [1]; in the assay with Mahlavu; in the assay on Huh-7 [2]) was Active. Further, the Activity entry in the assay on Huh-7 [3] is “tde”. In assay [4], the IC50 was determined as 3.7 µM.

For the molecule `Cc1ccc(C2=Nn3c(nnc3C(C)c3ccc(CC(C)C)cc3)SC2)cc1` (stereo not given), the outcome (in assay [1]; in the assay on Mahlavu; in the assay on Huh-7 [2]) was Active. The Activity entry with Huh-7 [3] was “tde”. In assay [4], the IC50 worked out at 5 µM.
